Data from ChEMBL document CHEMBL1649120, “Differential effects of inhibiting chitin and 1,3-{beta}-D-glucan synthesis in ras and calcineurin mutants of Aspergillus fumigatus” (2009).
Activity calls are given as the source filed them. The calls are words filed in the database; no cut-off is given here.

How the values were obtained:
Aspergillus fumigatus [1] = test: Antifungal activity against Aspergillus fumigatus Af293 assessed as abnormal hyphal growth by CLSI method; type: functional; settings: read-out: MEC
Procedure, shortened: (§1)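 MEC by CLSI broth microdilution in RPMI 1640. Conidia were incubated with or without drug for 48 h at 37°C, in triplicate.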

Aspergillus fumigatus [2] = test: Antifungal activity against cnaA deficient Aspergillus fumigatus Af293 assessed as abnormal hyphal growth by CLSI method; type: functional; settings: read-out: MEC; procedure, shortened: as §1
Aspergillus fumigatus [3] = test: Antifungal activity against Aspergillus fumigatus Af293 expressing cnaA gene assessed as abnormal hyphal growth by CLSI method; type: functional; settings: read-out: MEC; procedure, shortened: as §1
Aspergillus fumigatus [4] = test: Antifungal activity against crzA deficient Aspergillus fumigatus Af293 assessed as abnormal hyphal growth by CLSI method; type: functional; settings: read-out: MEC; procedure, shortened: as §1
Aspergillus fumigatus [5] = test: Antifungal activity against Aspergillus fumigatus Af293 expressing crzA gene assessed as abnormal hyphal growth by CLSI method; type: functional; settings: read-out: MEC; procedure, shortened: as §1
Aspergillus fumigatus [6] = test: Antifungal activity against Aspergillus fumigatus H237 assessed as abnormal hyphal growth by CLSI method; type: functional; settings: read-out: MEC; procedure, shortened: as §1
Aspergillus fumigatus [7] = test: Antifungal activity against rasA deficient Aspergillus fumigatus H237 assessed as abnormal hyphal growth by CLSI method; type: functional; settings: read-out: MEC; procedure, shortened: as §1
Aspergillus fumigatus [8] = test: Antifungal activity against Aspergillus fumigatus H237 expressing rasA gene assessed as abnormal hyphal growth by CLSI method; type: functional; settings: read-out: MEC; procedure, shortened: as §1
Aspergillus fumigatus [9] = test: Antifungal activity against Aspergillus fumigatus H237 expressing dominant-active rasA gene assessed as abnormal hyphal growth by CLSI method; type: functional; settings: read-out: MEC; procedure, shortened: as §1
Aspergillus fumigatus [10] = test: Antifungal activity against cnaA deficient Aspergillus fumigatus Af293 assessed as inhibition of hyphal growth at germling stage at 1 ug/ml by CLSI method; type: functional, organism-based
Procedure, shortened: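 Conidia were grown as for CLSI susceptibility testing in RPMI 1640 with or without echinocandin (1 μg/ml) for 48 h at 37°C. Hyphal morphology was then examined by bright-field microscopy.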

Aspergillus fumigatus [11] = test: Antifungal activity against rasA deficient Aspergillus fumigatus H237 assessed as decrease in 1, 3-beta-D-glucan cell wall content at 1 ug/ml by aniline blue assay; type: functional, organism-based
Procedure, shortened: (§2)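 10⁶ conidia/ml were grown in RPMI 1640 with or without drug for 48 h at 37°C, 250 rpm. Hyphae were washed in 0.1 M NaOH and lyophilized. 5 mg was taken into 1 M NaOH, sonicated and heated at 52°C for 30 min. Aniline blue mix (pH 9.5) was added for 30 min at 52°C. Fluorescence was read at ex 405/em 460 nm against a curdlan standard curve. Results are % change in RFU/mg versus untreated wild type, from five independent experiments.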

Aspergillus fumigatus [12] = test: Antifungal activity against cnaA deficient Aspergillus fumigatus Af293 assessed as decrease in 1, 3-beta-D-glucan cell wall content at 1 ug/ml by aniline blue assay; type: functional, organism-based; procedure, shortened: as §2
Aspergillus fumigatus [13] = test: Antifungal activity against crzA deficient Aspergillus fumigatus Af293 assessed as decrease in 1, 3-beta-D-glucan cell wall content at 1 ug/ml by aniline blue assay; type: functional, organism-based; procedure, shortened: as §2
Aspergillus fumigatus [14] = test: Antifungal activity against Aspergillus fumigatus Af293 assessed as decrease in 1, 3-beta-D-glucan cell wall content at 1 ug/ml after 48 hrs by aniline blue assay; type: functional, organism-based; procedure, shortened: as §2
Aspergillus fumigatus [15] = test: Antifungal activity against Aspergillus fumigatus H237 assessed as decrease in 1, 3-beta-D-glucan cell wall content at 1 ug/ml after 48 hrs by aniline blue assay; type: functional, organism-based; procedure, shortened: as §2
Aspergillus fumigatus [16] = test: Antifungal activity against Aspergillus fumigatus H237 expressing dominant-active rasA assessed as decrease in 1, 3-beta-D-glucan cell wall content at 1 ug/ml after 48 hrs by aniline blue assay; type: functional, organism-based; procedure, shortened: as §2
Aspergillus fumigatus [17] = test: Antifungal activity against rasA deficient Aspergillus fumigatus H237 assessed as increase in chitin cell wall content at 1 ug/ml; type: functional, organism-based
Procedure, shortened: (§3)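 Cultures were grown at 10⁶ conidia/ml in RPMI 1640 with 1 μg/ml drug (single agent or combination) for 48 h at 37°C, 250 rpm. 5 mg of lyophilized mycelium was digested in saturated KOH at 130°C for 1 h, then ethanol-precipitated. Glucosamine was measured by nitrous acid deamination and MBTH/FeCl₃ colour, A650, against a 10 μg/ml glucosamine standard. Output is glucosamine equivalents (μg/ml), from biological triplicate.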

Aspergillus fumigatus [18] = test: Antifungal activity against Aspergillus fumigatus H237 expressing dominant-active rasA assessed as increase in chitin cell wall content at 1 ug/ml; type: functional, organism-based; procedure, shortened: as §3
Aspergillus fumigatus [19] = test: Antifungal activity against Aspergillus fumigatus Af293 assessed as increase in chitin cell wall content at 1 ug/ml after 48 hrs; type: functional, organism-based; procedure, shortened: as §3
Aspergillus fumigatus [20] = test: Antifungal activity against Aspergillus fumigatus H237 assessed as increase in chitin cell wall content at 1 ug/ml after 48 hrs; type: functional, organism-based; procedure, shortened: as §3
Aspergillus fumigatus [21] = test: Antifungal activity against cnaA deficient Aspergillus fumigatus Af293 assessed as increase in chitin cell wall content at 1 ug/ml; type: functional, organism-based; procedure, shortened: as §3
Aspergillus fumigatus [22] = test: Antifungal activity against crzA deficient Aspergillus fumigatus Af293 assessed as increase in chitin cell wall content at 1 ug/ml; type: functional, organism-based; procedure, shortened: as §3
Candida albicans = test: Antifungal activity against Candida albicans SC5314 assessed as increase in chitin cell wall content at 0.125 ug/ml; type: functional
Aspergillus fumigatus [23] = test: Antifungal activity against Aspergillus fumigatus Af293 assessed as increase in calcofluor white staining og conidia at 1 ug/ml after 16 hrs by fluorescence microscopy; type: functional, organism-based
Procedure, shortened: (§4)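 10³ conidia/ml were grown on coverslips in RPMI 1640 with or without 1 μg/ml drug for 16 h at 37°C. Coverslips were stained with calcofluor white for 5 min at room temperature, rinsed and mounted. Fluorescence microscopy used a UV exposure fixed at 25 ms, set on the untreated wild type.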

Aspergillus fumigatus [24] = test: Antifungal activity against cnaA deficient Aspergillus fumigatus Af293 assessed as increase in calcofluor white staining og conidia at 1 ug/ml after 16 hrss by fluorescence microscopy; type: functional, organism-based; procedure, shortened: as §4
Aspergillus fumigatus [25] = test: Antifungal activity against crzA deficient Aspergillus fumigatus Af293 assessed as increase in calcofluor white staining og conidia at 1 ug/ml after 16 hrss by fluorescence microscopy; type: functional, organism-based; procedure, shortened: as §4

**Q.** How did the minimal effective concentration (Aspergillus fumigatus [1]) turn out when CC[C@H](C)C[C@H](C)CCCCCCCCC(=O)N[C@H]1C[C@@H](O)[C@@H](NCCN)NC(=O)[C@@H]2[C@@H](O)CCN2C(=O)[C@H]([C@H](O)CCN)NC(=O)[C@H]([C@H](O)[C@@H](O)c2ccc(O)cc2)NC(=O)[C@@H]2C[C@@H](O)CN2C(=O)[C@H]([C@@H](C)O)NC1=O [CASPOFUNGIN] was run?
**A.** 1 µg/mL

**Q.** What about the minimal effective concentration (Aspergillus fumigatus [2]) of the same compound?
**A.** 0.25 µg/mL

**Q.** What about the minimal effective concentration (Aspergillus fumigatus [3]) of the same compound?
**A.** 1 µg/mL

**Q.** And the minimal effective concentration (Aspergillus fumigatus [4])?
**A.** 0.5 µg/mL

**Q.** And the minimal effective concentration (Aspergillus fumigatus [5])?
**A.** 1 µg/mL

**Q.** What about the minimal effective concentration (Aspergillus fumigatus [6]) of the same compound?
**A.** 1 µg/mL

**Q.** And the minimal effective concentration (Aspergillus fumigatus [7])?
**A.** 8 µg/mL

**Q.** And the minimal effective concentration (Aspergillus fumigatus [8])?
**A.** 1 µg/mL

**Q.** What about the minimal effective concentration (Aspergillus fumigatus [9]) of the same compound?
**A.** 0.25 µg/mL

**Q.** And the Activity (Aspergillus fumigatus [10])?
**A.** Active

**Q.** And the Activity (Aspergillus fumigatus [11])?
**A.** Active

**Q.** And the Activity (Aspergillus fumigatus [12])?
**A.** Active

**Q.** And the Activity (Aspergillus fumigatus [13])?
**A.** Active

**Q.** What about the Activity (Aspergillus fumigatus [14]) of the same compound?
**A.** Active

**Q.** What about the Activity (Aspergillus fumigatus [15]) of the same compound?
**A.** Active

**Q.** And the Activity (Aspergillus fumigatus [16])?
**A.** Active

**Q.** What about the Activity (Aspergillus fumigatus [17]) of the same compound?
**A.** Active

**Q.** And the Activity (Aspergillus fumigatus [18])?
**A.** Active

**Q.** And the Activity (Aspergillus fumigatus [19])?
**A.** Active

**Q.** And the Activity (Aspergillus fumigatus [20])?
**A.** Active

**Q.** What about the Activity (Aspergillus fumigatus [21]) of the same compound?
**A.** inactive

**Q.** What about the Activity (Aspergillus fumigatus [22]) of the same compound?
**A.** inactive

**Q.** And the “fold change (FC)” value (Candida albicans)?
**A.** 2

**Q.** What about the Activity (Aspergillus fumigatus [23]) of the same compound?
**A.** inactive

**Q.** And the Activity (Aspergillus fumigatus [24])?
**A.** inactive

**Q.** What about the Activity (Aspergillus fumigatus [25]) of the same compound?
**A.** Active
